Laboratory results from ChEMBL document CHEMBL3091458, “Design, synthesis, and biological evaluation of 1,2,4-triazole bearing 5-substituted biphenyl-2-sulfonamide derivatives as potential antihypertensive candidates” (Bioorg Med Chem, 2013).

Assays:
[1] = Displacement of [125I]-Ang-2 from AT2 receptor in porcine myometrial membranes after 1.5 hrs; assay type: cell membranes, Sus scrofa
Method in brief: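 Membranes were made from porcine uteri (myometrium). AT1 binding was blocked by adding losartan. [125I]Ang II binding ran in 50 mM Tris-HCl pH 7.4 with 100 mM NaCl, 10 mM MgCl2, 1 mM EDTA, 0.025% bacitracin and 0.2% BSA, at 25 °C for 1.5 h. Bound ligand was caught on GF/C filters, washed with cold Tris and gamma-counted. IC50 was the concentration displacing 50% of specific binding. Run in triplicate.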

[2] = Displacement of [125I]-Ang-2 from AT1 receptor in rat liver membranes after 1.5 hrs; assay type: cell membranes, Membrane
[3] = molecular target: T1, Type-2 angiotensin II receptor (Homo sapiens, UniProt P50052); experiment: Binding affinity to AT2 receptor (unknown origin)
T1 sequence (P50052 whole entry): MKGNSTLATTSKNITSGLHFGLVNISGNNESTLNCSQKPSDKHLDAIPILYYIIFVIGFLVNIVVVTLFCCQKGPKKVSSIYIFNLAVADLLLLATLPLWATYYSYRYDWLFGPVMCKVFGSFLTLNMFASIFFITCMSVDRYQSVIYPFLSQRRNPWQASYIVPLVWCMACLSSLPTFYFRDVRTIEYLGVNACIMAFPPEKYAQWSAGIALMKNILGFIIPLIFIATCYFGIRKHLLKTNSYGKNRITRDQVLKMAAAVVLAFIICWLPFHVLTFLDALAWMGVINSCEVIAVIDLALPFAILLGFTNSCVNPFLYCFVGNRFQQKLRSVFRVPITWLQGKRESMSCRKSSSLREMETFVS

[4] = molecular target: T2, Type-1 angiotensin II receptor (Homo sapiens, UniProt P30556); experiment: Binding affinity to AT1 receptor (unknown origin)
T2 sequence (P30556 whole entry): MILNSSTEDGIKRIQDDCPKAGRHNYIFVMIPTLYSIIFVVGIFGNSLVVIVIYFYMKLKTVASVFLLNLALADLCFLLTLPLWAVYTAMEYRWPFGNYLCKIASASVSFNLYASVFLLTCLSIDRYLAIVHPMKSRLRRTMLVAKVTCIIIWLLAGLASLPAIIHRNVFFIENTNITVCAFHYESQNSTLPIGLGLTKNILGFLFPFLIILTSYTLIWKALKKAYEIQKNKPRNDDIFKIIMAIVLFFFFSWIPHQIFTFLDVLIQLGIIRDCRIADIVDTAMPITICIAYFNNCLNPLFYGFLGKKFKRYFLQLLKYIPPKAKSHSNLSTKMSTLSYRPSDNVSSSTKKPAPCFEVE

Row | SMILES | IC50 [1] [µM] | IC50 [2] [µM] | IC50 [3] [µM] | IC50 [4] [µM]
1 | CCOC(=O)NS(=O)(=O)c1ccc(CN(CC)CC)cc1-c1ccc(Cn2cncn2)cc1 | 0.117 | > 10 |  | 
2 | Cc1ccc(S(=O)(=O)NC(=O)OCc2ccccc2)c(-c2ccc(Cn3cncn3)cc2)c1 | > 10 | > 10 |  | 
3 | CCCCOC(=O)NS(=O)(=O)c1ccc(CC(C)C)cc1-c1ccc(NCC)cc1 | > 10 | > 10 |  | 
4 | CCCCc1nn(C)c(=O)n1Cc1ccc(-n2cccc2-c2nnn[nH]2)cc1 |  |  | > 10 | 0.0025
5 | CCC(=O)NS(=O)(=O)c1ccc(OC)cc1-c1ccc(Cn2cncn2)cc1 | 0.184 | > 10 |  | 
6 | CCCCOC(=O)NS(=O)(=O)c1ccc(C)cc1-c1ccc(Cn2cncn2)cc1 | 0.016 | > 10 |  | 
7 | CCC(=O)NS(=O)(=O)c1ccc(C)cc1-c1ccc(Cn2cncn2)cc1 | 0.223 | > 10 |  | 
8 | CCOC(=O)NS(=O)(=O)c1ccc(CC(C)C)cc1-c1ccc(Cn2cncn2)cc1 | 0.01 | > 10 |  | 
9 | CCCCOC(=O)NS(=O)(=O)c1ccc(CC(C)C)cc1-c1ccc(NC)cc1 | > 10 | > 10 |  | 
10 | CC(C)Cc1ccc(S(=O)(=O)NC(=O)OCc2ccccc2)c(-c2ccc(Cn3cncn3)cc2)c1 | > 10 | > 10 |  | 
11 | CCCCOC(=O)NS(=O)(=O)c1sc(CC(C)C)cc1-c1ccc(Cn2ccnc2)cc1 [BULOXIBUTID] | 0.0004 | > 10 |  | 
12 | CCCCOC(=O)NS(=O)(=O)c1ccc(CC(C)C)cc1-c1ccc(NCCC)cc1 | > 10 | > 10 |  | 
13 | COc1ccc(S(=O)(=O)NC(=O)OC(C)(C)C)c(-c2ccc(Cn3cncn3)cc2)c1 | 0.17 | > 10 |  | 
14 | Cc1ccc(S(=O)(=O)NC(=O)OC(C)(C)C)c(-c2ccc(Cn3cncn3)cc2)c1 | 0.289 | > 10 |  | 
15 | Cc1cc(Cn2cnc3c2C[C@@H](C(=O)O)N(C(=O)C(c2ccccc2)c2ccccc2)C3)ccc1N(C)C | 0.029 | > 10 |  | 
